Assay results from different studies.
Protocols differ between the studies behind these lines.
Cell line: HT-29
Observed: cell growth or viability

| Compound | assay | conditions | endpoint | value |
| --- | --- | --- | --- | --- |
| N.N.[Cl][Pt][Cl] | SRB | 48 h | IC50 | 20000 nM |
| O=C(N/N=C1\C(=O)N(Cc2ccccc2)c2ccc(F)cc21)c1cc2ccccc2[nH]1 | – | 30 µM | inhibition | 94.3% |
| c1ccc2c(c1)[I+]c1ccccc1-2 | trypan blue | 48 h | IC50 | ~100 nM |
| COc1c2c(cc3c1OCO3)[C@]13C=C[C@H](OC)C[C@@H]1[N@](C2)C[C@H]3OC(=O)c1ccc2ccccc2c1 | WST-1 | – | IC50 | > 10000 nM |
| COc1cc2c(c3c1C(=O)C[C@@H](c1ccccc1)O3)[C@H]1[C@@H](O2)OC(C)(C)[C@@H]1OC(C)=O | SRB | 72 h | IC50 | > 10000 nM |
| COc1ccc2c(c1)/C(=N/NC(=O)c1cc3ccccc3[nH]1)C(=O)N2Cc1ccccc1 | – | – | IC50 | 2280 nM |
| COc1c2c(cc3c1OCO3)[C@]13C=C[C@H](OC)C[C@@H]1[N@](C2)C[C@H]3OC(=O)c1ccoc1 | WST-1 | – | IC50 | > 10000 nM |
| O=C(N/N=C1\C(=O)N(Cc2ccccc2)c2ccc(Br)cc21)c1cc2ccccc2[nH]1 | – | – | IC50 | 2260 nM |
| COc1cc2c(O[C@@H]3O[C@H](CO)[C@@H](O)[C@H](O)[C@H]3O)c3c(c(-c4ccc5c(c4)OCO5)c2cc1OC)C(=O)OC3 | – | – | IC50 | 12000 nM |
| CCCCCCCC(=O)SCC/C=C/[C@@H]1CC(=O)NCc2nc(cs2)C2=N[C@@](C)(CS2)C(=O)N[C@@H](C(C)C)C(=O)O1 | resazurin | 48 h | IC50 | 16.2 nM |
| COc1ccc2[nH]cc(CCNc3nccc(Nc4cccc5c4ccn5C)n3)c2c1 | fluorescence | 72 h | IC50 | 3.9 nM |
